Bioassay records as filed in PubChem BioAssay.
Shown are actives, neighbours in structure and some others; about 3% of the full set was active somewhere.
aDG glyco act = increases alpha dystroglycan glycosylation; Pro5-aDG cells, alpha-DG glycosylation AlphaScreen (IIH6); 0% Pro5, 100% B10-LARGE cell signal; AID 624168; activation, % at 10 µM; 0.22% of 360,000 active;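 active = activation of at least 8% versus controls, or a plate z-score of at least 8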;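 note: Pro5 are CHO cells carrying HIG-tagged alpha-DG that lacks glycosylation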
JMJD2C inh = inhibitors of human GASC-1 (JMJD2C) demethylase; Q9H3R0; GST-JMJD2C(1-420) H3K9me3 demethylation, DELFIA europium; inhibition, % at 2.35 µM; 0.069% of 330,000 active; AID 2099;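 active = more than half of a compound's replicate wells show inhibition beyond 50%, single wells judged on their own value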;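 note: signal counts dimethyl H3K9 product captured on neutravidin plate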
Target sequence (Q9H3R0 1-420 limits assumed): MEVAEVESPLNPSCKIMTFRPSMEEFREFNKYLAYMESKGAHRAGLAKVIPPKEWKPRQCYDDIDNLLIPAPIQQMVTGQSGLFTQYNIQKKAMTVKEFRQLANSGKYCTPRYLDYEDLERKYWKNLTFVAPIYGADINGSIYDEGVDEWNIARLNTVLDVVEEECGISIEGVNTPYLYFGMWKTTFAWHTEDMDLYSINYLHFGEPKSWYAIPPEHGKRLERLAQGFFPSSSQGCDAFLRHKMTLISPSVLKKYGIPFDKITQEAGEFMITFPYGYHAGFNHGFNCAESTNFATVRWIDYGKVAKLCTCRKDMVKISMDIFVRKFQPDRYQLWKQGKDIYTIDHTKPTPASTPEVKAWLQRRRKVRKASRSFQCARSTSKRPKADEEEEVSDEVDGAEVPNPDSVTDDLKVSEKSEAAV
NPR2 activator = GC-B (human) receptor activation; P20594; HEK293-GC-B cells, CNP EC30, cGMP TR-FRET; 0% at EC30 CNP, 100% saturating CNP; activation, % at 10 µM; 0.11% of 370,000 active; AID 1920062;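 active = activation at 10 µM reaching about 35% in either raw or pattern-adjusted values, limit read from the data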
Lipid droplet = modulators of hepatic lipid droplet formation. inhibition, % at 6.5 µM. 0.4% of 240,000 active. AID 1656. AML12 mouse hepatocytes, oleate lipid droplets, BODIPY imaging;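 active = lipid droplet intensity inhibited by at least 50%, with more than 500 cells counted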
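Test system: AML12 mouse liver cells; schedule: overnight exposure; technique: high-content imaging of BODIPY-stained droplets and DAPI nuclei; read-out: % inhibition of corrected integrated BODIPY droplet signal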
GC-A act = GC-A (human) enzyme activation; P16066; activation, % at 10 µM; 0.14% of 370,000 active; HEK293 GC-A cells, cGMP TR-FRET, EC30 ANP; 0% at EC30 ANP, 100% saturating ANP; AID 1671463; in the data active = activation above about 40%
NR3A LBD binder = modulates the human NR3A ligand-binding domain. NR3A LBD differential scanning fluorimetry, Tm shift; 0% = protein alone, 100% = glycine-bound protein. Tm shift relative to glycine control, % at 25 µM. 2.5% of 340,000 active;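 active = melting temperature shift of at least 10% of the positive control shift, at one fixed dose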
aDG glyco conf = confirmation of alpha dystroglycan glycosylation activators; 17% of 600 active; activation, % at 10 µM (by protocol); shares compounds with aDG glyco act; AID 651671; Pro5-aDG cells, alpha-DG glycosylation, IIH6 AlphaLISA; scaled to LARGE-overexpressing B10 cells as 100%;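 active = activation of at least 7% in one or more replicates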;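 note: cells exposed to compound for two days before detection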
Of the large screens only hits and unclear results are named; the others gave an inactive call (follow-up assays come after a bar, where shown).

CCOC(=O)C(C)Sc1nc(C2CC2)cc(C(F)(F)F)c1C#N (stereo unspecified)	none (no result: Lipid droplet)
O=C(CN1C2=NCCCN2c2ccccc21)c1ccc([N+](=O)[O-])cc1	aDG glyco act 7.5 | aDG glyco conf inactive
CC(C)COC(=O)N(C)C[C@@H]1OCc2cnnn2CCCC(=O)N([C@@H](C)CO)C[C@@H]1C	none (no result: JMJD2C inh, Lipid droplet, NR3A LBD binder)
COCCCn1cn[nH]c1=S	aDG glyco act 6.3 | aDG glyco conf inactive
O=C(Nc1ccc(N2CCCCCC2)cc1)c1cccc(S(=O)(=O)N2CCOCC2)c1	aDG glyco act 2.8 (no result: JMJD2C inh, Lipid droplet) | aDG glyco conf inactive
O=C(NNC(=O)C1CC(=O)N(c2ccc3c(c2)OCCO3)C1)c1ccc(F)cc1 (stereo unspecified)	aDG glyco act 3.3 (no result: Lipid droplet) | aDG glyco conf inactive
O=C(N/N=C/c1cccs1)c1cccc(NC(=O)c2ccc(Cl)cc2)c1	none (no result: aDG glyco act, NR3A LBD binder)
CCN(CC)S(=O)(=O)c1ccc(C)c(NC(=S)N2CCN(C/C=C/c3ccccc3)CC2)c1	aDG glyco act 8.6 | aDG glyco conf inactive
COc1ccc(-n2c(SCC(=O)N/N=C(/C)c3cccc(O)c3)nc3ccccc3c2=O)cc1	none (no result: aDG glyco act, JMJD2C inh, Lipid droplet, NR3A LBD binder)
Nc1nnc(-c2cn(-c3ccccc3)nc2-c2ccccc2)o1	none
CCCCCCCc1nc2sc3c(c2c(=O)n1N)CC(C)(C)OC3	none
COc1cc(-c2ccc(NC(=O)CN3CCC(C)CC3)c(OC)c2)ccc1NC(=O)CN1CCC(C)CC1	aDG glyco act 18 | aDG glyco conf 4.0
O=C(Nc1ccc2oc(-c3ccccc3)nc2c1)c1ccncc1	none (no result: Lipid droplet)
C/C(=N\Nc1nc(C)cc(-c2ccccc2)n1)c1ccc(C)o1	aDG glyco act 4.6 (no result: Lipid droplet) | aDG glyco conf inactive
O=C(COc1ccccc1Br)NCCC1=CCCCC1	aDG glyco act 3.6 (no result: Lipid droplet) | aDG glyco conf inactive
CCC1CCCN1Cn1cnc2c([nH]c3ccc(OC)cc32)c1=O (stereo unspecified)	aDG glyco act 3.8 | aDG glyco conf inactive
Cc1nc(Nc2ccc(C(=O)O)cc2)nc(Nc2ccc(C(=O)O)cc2)c1[N+](=O)[O-]	none
CCc1ccc(S(=O)(=O)Nc2ccc(O)c3ccccc23)cc1	none
COc1cc(/C=N/NC2=NCCCCC2)ccc1O	none
O=S1(=O)c2ccc(Br)cc2OC[C@@H](Cc2ccccc2)N1Cc1cn(Cc2ccc(C(F)(F)F)cc2)nn1	none (no result: aDG glyco act, JMJD2C inh, Lipid droplet, NR3A LBD binder)
C[C@@H]1CN([C@@H](C)CO)C(=O)CCCn2nncc2CO[C@@H]1CN(C)C(=O)Nc1ccc(C(C)(C)C)cc1	aDG glyco act 14 (no result: JMJD2C inh, Lipid droplet, NR3A LBD binder) | aDG glyco conf inactive
Cn1c(SCc2cccc([N+](=O)[O-])c2)nc2ccccc2c1=O	aDG glyco act 2.6 (no result: Lipid droplet) | aDG glyco conf inactive
Cc1ccc(C2=CCN(C)C(=O)N2c2ccc([N+](=O)[O-])cc2)cc1	none (no result: aDG glyco act, JMJD2C inh, Lipid droplet, NR3A LBD binder)
CC1CCN(S(=O)(=O)c2ccc(C(=O)OC(C)C(=O)NC3CCCCC3C)cc2)CC1 (stereo unspecified)	none
CCN(CC)C(=O)CC[C@H]1CC[C@]2(CCCN(Cc3ccccc3)C2)O1	none (no result: aDG glyco act, JMJD2C inh, Lipid droplet, NR3A LBD binder)
O=C(Cn1ncc2c(=O)oc3ccccc3c21)NCC1COc2ccccc2O1 (stereo unspecified)	aDG glyco act 8.2 (no result: Lipid droplet) | aDG glyco conf inactive
C[C@H](CO)N1C[C@H](C)[C@@H](CN(C)C(=O)Nc2ccc(C(C)(C)C)cc2)OCc2cnnn2CCCC1=O	none (no result: JMJD2C inh, Lipid droplet, NR3A LBD binder)
Oc1ccc2[nH]cc(CCc3ccccc3)c2c1-c1ccccc1	none (no result: aDG glyco act, JMJD2C inh, Lipid droplet, NR3A LBD binder)
O=C(CCN1C(=O)COc2ccccc21)NCCCN1CCCC1	aDG glyco act 6.4 | aDG glyco conf inactive
COc1ccc(NC(=O)Cn2nnc(C(=O)NCc3cccs3)c2N)cc1Cl	none
CCOC(=O)C1=C(C)OC(N)=C(C#N)C1c1ccc(OC)c(C)c1OC (stereo unspecified)	aDG glyco act 9.7 | aDG glyco conf inactive
CSc1nsc(SCC(=O)Nc2ccccc2)n1	none
C[C@@H]1CN([C@H](C)CO)C(=O)CCCn2nncc2CO[C@@H]1CN(C)C(=O)CCC(F)(F)F	aDG glyco act 7.3 (no result: JMJD2C inh, Lipid droplet, NR3A LBD binder) | aDG glyco conf inactive
COc1cc(OC)c(OC)cc1CNC(=O)c1cccc(S(=O)(=O)N2CCc3ccccc3C2)c1	none (no result: JMJD2C inh, Lipid droplet)
O=C(NCc1cccc(Br)c1)C1CC2Cn3c(nc4ccccc43)C2N1c1ccccc1 (stereo unspecified)	none (no result: Lipid droplet)
O=C1C[C@H](c2ccc3ccccc3c2)N=C2N1/C(=C\c1ccccc1)[C@@H](c1ccccc1C(F)(F)F)N2Cc1ccc2c(c1)OCO2	none (no result: aDG glyco act, JMJD2C inh, Lipid droplet, NR3A LBD binder)
Cc1onc(-c2ccccc2)c1C(=O)N/N=C/c1ccc([N+](=O)[O-])s1	aDG glyco act 6.0 | aDG glyco conf inactive
COc1cc(NC(=O)c2nccnc2N)cc(C(=O)Nc2cccc(C(F)(F)F)c2)c1	none
COc1ccc(NC(=O)c2[nH]c(C)c(C(C)=O)c2C)cc1Cl	none (no result: Lipid droplet)
Brc1ccc2ncnc(NCc3ccccc3)c2c1	aDG glyco act 8.2 | aDG glyco conf 3.4
CC(Oc1ccccc1F)C(=O)NNC(=O)C1CC(=O)N(c2ccc3c(c2)OCCO3)C1 (stereo unspecified)	none (no result: Lipid droplet)
COc1ccccc1/C=N/NC(=O)C(NC(=O)c1ccccc1)=C(C)C	aDG glyco act 32 | aDG glyco conf inactive
CCc1ccc(NC(=O)c2ccc3ncsc3c2)cc1	none (no result: aDG glyco act, NPR2 activator, Lipid droplet, GC-A act, NR3A LBD binder)
NC(=S)NN=C(c1ccc(Br)cc1)C1CC1	aDG glyco act 5.7 (no result: JMJD2C inh, Lipid droplet) | aDG glyco conf inactive
COCCCNc1nc2c(c(=O)[nH]c(=O)n2C)n1CC(O)COc1ccccc1 (stereo unspecified)	aDG glyco act 11 (no result: Lipid droplet) | aDG glyco conf inactive
CCCN(CC(=O)Nc1cc(Cl)cc(Cl)c1)CC(=O)Nc1ccc(F)c(F)c1F	aDG glyco act 5.9, NR3A LBD binder 20.1 | aDG glyco conf inactive
O=C(Nc1cccc(O)c1)c1ccc(Br)cc1	none
O=C(Nc1cccc(Cl)c1)Nc1sccc1-c1nc2ccccc2s1	aDG glyco act 4.4, NR3A LBD binder 28.6 | aDG glyco conf inactive
C=C(C)COc1ccc2c(C)c(CCC(=O)NC3CC3)c(=O)oc2c1	JMJD2C inh inconclusive
Cn1c(=O)c2cc(S(=O)(=O)N3CCN(Cc4ccccc4)CC3)ccc2n(C)c1=O	none (no result: aDG glyco act, JMJD2C inh, Lipid droplet, NR3A LBD binder)
COc1ccc2ccccc2c1/C=N/NC(=O)c1ccc([N+](=O)[O-])cc1	none
CC(=O)Nc1nc(CC(=O)c2ccccc2)cs1	aDG glyco act 8.4 | aDG glyco conf inactive
N=c1c2c(ncn1CCCO)Oc1c(ccc3ccccc13)C2c1ccccc1 (stereo unspecified)	aDG glyco act 3.1 | aDG glyco conf 4.7
O=C(NCc1cccc(Cl)c1)c1cc(COc2ccc3ncccc3c2)on1	aDG glyco act 10.1 | aDG glyco conf inactive
CCCC[n+]1ccn(C2=C([O-])c3ccccc3C(=O)/C2=N\S(=O)(=O)c2ccc(Br)cc2)c1	aDG glyco act 10.7 | aDG glyco conf 13.4
CC1(C)Cc2c(sc3c2c(=N)n(Cc2ccco2)c(=O)n3Cc2ccccc2)CO1	none
Cc1ccccc1NC(=O)CSc1nc2[nH]c(=O)cc(O)c2s1	none (no result: JMJD2C inh, Lipid droplet)
